Values joined by “and” are separate entries in the source; they are usually repeats but may differ in a detail not shown here. Identical values can stand only once.
System: Fibroblast
Test: Multiplex assay against human fibroblast
Type: toxicity, cell-based
Conditions: number of replicates 2
How it was run: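 Compound was added to live cells that had been stained at seeding with Hoechst33342, BioTracker Green Microtubule Cytoskeleton Dye, MitoTracker Red and Annexin V Alexa Fluor 680, and imaging followed on a CQ1 microscope at 37°C and 5% CO2. CellPathfinder machine-learning gating divided cells into Hoechst high-intensity objects or normal cells, normal cells into healthy, pyknosed or fragmented nuclei, and pyknosed cells into mitotic or apoptotic. Tubulin, mitochondrial-mass and membrane-permeability phenotypes are per cents of healthy-nucleus cells.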

[1] = 12 h, 1 µM, compound concentration 1 uM
[2] = 12 h, 10 µM, compound concentration 10 uM
[3] = 24 h, 1 µM, compound concentration 1 uM
[4] = 24 h, 10 µM, compound concentration 10 uM
[5] = 48 h, 1 µM, compound concentration 1 uM
[6] = 48 h, 10 µM, compound concentration 10 uM

COc1cccc(Cn2cc(C(=O)Nc3ccc(C)c(S(=O)(=O)N4CCOCC4)c3)c(-c3ccc(C)cc3)n2)c1
Population Apoptotic (%) [1]: 48% and 37%
Population Fragmented Nuclei (%) [1]: 7% and 6%
Population Healthy Nuclei (%) [1]: 65% and 67%
Population Hoechst High Intensity Objects (%) [1]: 0% and 1%
Population Membrane Permeable-Phenotype (%) [1]: 13% and 10%
Population Mitochondria Different-Phenotype (%) [1]: 2% and 3%
Population Mitotic Cells (%) [1]: 51% and 62%
Population Normal (%) [1]: 100% and 98%
Population Pyknosed Nuclei (%) [1]: 26% and 27%
Population Tubulin-Different-Phenotype (%) [1]: 44% and 39%
Total Cell Count [1]: 152 and 203
Population Apoptotic (%) [2]: 39% and 45%
Population Fragmented Nuclei (%) [2]: 6% and 7%
Population Healthy Nuclei (%) [2]: 63% and 53%
Population Hoechst High Intensity Objects (%) [2]: 0% and 1%
Population Membrane Permeable-Phenotype (%) [2]: 21% and 28%
Population Mitochondria Different-Phenotype (%) [2]: 2% and 1%
Population Mitotic Cells (%) [2]: 60% and 54%
Population Normal (%) [2]: 100% and 98%
Population Pyknosed Nuclei (%) [2]: 29% and 38%
Population Tubulin-Different-Phenotype (%) [2]: 93% and 85%
Total Cell Count [2]: 191 and 229
Population Apoptotic (%) [3]: 57% and 42%
Population Fragmented Nuclei (%) [3]: 9% and 10%
Population Healthy Nuclei (%) [3]: 64% and 59%
Population Hoechst High Intensity Objects (%) [3]: 0%
Population Membrane Permeable-Phenotype (%) [3]: 13% and 9%
Population Mitochondria Different-Phenotype (%) [3]: 1% and 3%
Population Mitotic Cells (%) [3]: 42% and 57%
Population Normal (%) [3]: 100%
Population Pyknosed Nuclei (%) [3]: 25% and 30%
Population Tubulin-Different-Phenotype (%) [3]: 44% and 38%
Total Cell Count [3]: 162 and 205
Population Apoptotic (%) [4]: 66% and 67%
Population Fragmented Nuclei (%) [4]: 9%
Population Healthy Nuclei (%) [4]: 70% and 57%
Population Hoechst High Intensity Objects (%) [4]: 0% and 1%
Population Membrane Permeable-Phenotype (%) [4]: 14% and 20%
Population Mitochondria Different-Phenotype (%) [4]: 2% and 7%
Population Mitotic Cells (%) [4]: 33% and 32%
Population Normal (%) [4]: 100% and 98%
Population Pyknosed Nuclei (%) [4]: 19% and 32%
Population Tubulin-Different-Phenotype (%) [4]: 90% and 84%
Total Cell Count [4]: 199 and 219
Population Apoptotic (%) [5]: 73% and 64%
Population Fragmented Nuclei (%) [5]: 13% and 11%
Population Healthy Nuclei (%) [5]: 65% and 67%
Population Hoechst High Intensity Objects (%) [5]: 0%
Population Membrane Permeable-Phenotype (%) [5]: 6% and 9%
Population Mitochondria Different-Phenotype (%) [5]: 1% and 2%
Population Mitotic Cells (%) [5]: 26% and 35%
Population Normal (%) [5]: 100% and 99%
Population Pyknosed Nuclei (%) [5]: 21% and 20%
Population Tubulin-Different-Phenotype (%) [5]: 34%
Total Cell Count [5]: 178 and 191
Population Apoptotic (%) [6]: 75%
Population Fragmented Nuclei (%) [6]: 15% and 17%
Population Healthy Nuclei (%) [6]: 69% and 58%
Population Hoechst High Intensity Objects (%) [6]: 0% and 1%
Population Membrane Permeable-Phenotype (%) [6]: 25% and 23%
Population Mitochondria Different-Phenotype (%) [6]: 1% and 5%
Population Mitotic Cells (%) [6]: 25%
Population Normal (%) [6]: 100% and 98%
Population Pyknosed Nuclei (%) [6]: 15% and 23%
Population Tubulin-Different-Phenotype (%) [6]: 89% and 83%
Total Cell Count [6]: 210 and 238

From ChEMBL document CHEMBL5303300, “EUbOPEN Chemogenomics Library - Multiplex” (2023)
